Source: ChEMBL document CHEMBL1240506, “Identification and development of novel inhibitors of Toxoplasma gondii enoyl reductase” (J Med Chem, 2010)
≈ marks a conversion by molar mass, not a printed value. Calls of active or inactive are those of the source. The calls are words filed in the database; no cut-off is given here.

Assays:
[1] = Metabolic stability in human liver microsome assessed as compound remaining after 60 mins; type: ADME; conditions: liver microsomes, read-out: INH
Procedure, shortened: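 Compounds were incubated with pooled human liver microsomes for 60 minutes, and the percentage of parent compound remaining was measured.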

Toxoplasma gondii [2] = experiment: Antiparasitic activity against Toxoplasma gondii RH infected in ip dosed CD1 mouse; type: functional, organism-based
Procedure, shortened: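 CD1 mice were infected intraperitoneally with 2000 RH (Type 1) parasites, a lethal inoculum. Inhibitors were given intraperitoneally at 10mg/kg. Read-outs were peritoneal parasite burden by microscopy at day 5 and survival up to day 5 post-infection. There were 6 mice per group.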

CYP2C9 = CYP2C9 (Homo sapiens, UniProt P11712); experiment: Inhibition of CYP2C9 at 10 uM; type: ADME
Procedure, shortened: (§1)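 Inhibition was measured against recombinant CYP450 isozymes 2C9, 2D6 and 3A4, each with compound at 10μM, and reported as percent inhibition.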

CYP2D6 = CYP2D6 (Homo sapiens, UniProt P10635); experiment: Inhibition of CYP2D6 at 10 uM; type: ADME; procedure, shortened: as §1
HFF [3] = experiment: Toxicity to HFF; type: cell-based; conditions: human
Procedure, shortened: (§2)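 Host-cell toxicity was tested on non-confluent fibroblast monolayers by 3H-thymidine incorporation, alongside visual inspection of monolayer integrity. Testing ran simultaneously with the parasite inhibition assay, and the highest concentration tested was scored.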

[4] = molecular target: T1, Enoyl-acyl carrier reductase (Toxoplasma gondii, UniProt Q6UCJ9); experiment: Inhibition of Toxoplasma gondii enoyl reductase
T1 sequence (Q6UCJ9 whole entry): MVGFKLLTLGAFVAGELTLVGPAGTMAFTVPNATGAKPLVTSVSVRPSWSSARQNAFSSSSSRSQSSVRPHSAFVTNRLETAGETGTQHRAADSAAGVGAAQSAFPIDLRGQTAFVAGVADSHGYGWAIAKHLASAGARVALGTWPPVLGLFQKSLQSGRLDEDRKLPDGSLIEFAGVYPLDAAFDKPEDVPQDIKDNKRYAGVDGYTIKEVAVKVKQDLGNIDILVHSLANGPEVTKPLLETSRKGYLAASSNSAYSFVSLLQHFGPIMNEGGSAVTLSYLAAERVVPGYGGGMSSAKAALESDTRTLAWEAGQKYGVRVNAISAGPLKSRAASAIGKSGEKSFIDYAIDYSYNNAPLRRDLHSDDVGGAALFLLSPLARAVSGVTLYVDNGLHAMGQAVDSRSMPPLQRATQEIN
Procedure, shortened: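 Recombinant TgENR (20 nM) was assayed in 100 mM Na/K phosphate pH 7.5, 150 mM NaCl and 100 μM NADH. Compounds were added in DMSO (2% final), and reactions were started at 25°C with 100 μM crotonyl-CoA. NADH consumption was followed at 340 nm.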

HFF [5] = experiment: Toxicity to HFF at highest concentration; type: cell-based; conditions: human; procedure, shortened: as §2
CYP3A4 = CYP3A4 (Homo sapiens, UniProt P08684); experiment: Inhibition of CYP3A4 at 10 uM; type: ADME; procedure, shortened: as §1
Toxoplasma gondii [6] = experiment: Antiparasitic activity against Toxoplasma gondii infected in HFF after 24 hrs by [3H]uracil incorporation assay; type: functional
Procedure, shortened: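 Human foreskin fibroblasts were infected with T. gondii tachyzoites and given 1 h to invade before inhibitors were added. Cultures ran 3 days, then 3H-uracil was added for a further day. Parasite growth was read as uracil incorporation by liquid scintillation counting. MIC50 and MIC90 are the concentrations giving 50% and 90% growth inhibition. There were 6 replicate samples per group.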

Chain of CYP2C9 (P11712 whole entry): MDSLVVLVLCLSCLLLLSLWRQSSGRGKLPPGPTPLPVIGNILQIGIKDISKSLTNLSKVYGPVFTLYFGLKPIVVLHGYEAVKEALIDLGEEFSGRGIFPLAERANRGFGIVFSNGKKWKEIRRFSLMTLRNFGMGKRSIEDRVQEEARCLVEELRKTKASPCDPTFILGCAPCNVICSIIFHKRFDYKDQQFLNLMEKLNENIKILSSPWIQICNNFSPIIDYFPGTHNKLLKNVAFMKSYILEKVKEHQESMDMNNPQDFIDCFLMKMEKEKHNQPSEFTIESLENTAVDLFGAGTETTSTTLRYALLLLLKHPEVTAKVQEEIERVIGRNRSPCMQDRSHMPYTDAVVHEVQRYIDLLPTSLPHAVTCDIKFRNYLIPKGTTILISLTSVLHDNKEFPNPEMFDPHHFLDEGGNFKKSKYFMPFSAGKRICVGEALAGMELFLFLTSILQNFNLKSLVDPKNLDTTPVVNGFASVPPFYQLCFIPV
Chain of CYP2D6 (P10635 whole entry): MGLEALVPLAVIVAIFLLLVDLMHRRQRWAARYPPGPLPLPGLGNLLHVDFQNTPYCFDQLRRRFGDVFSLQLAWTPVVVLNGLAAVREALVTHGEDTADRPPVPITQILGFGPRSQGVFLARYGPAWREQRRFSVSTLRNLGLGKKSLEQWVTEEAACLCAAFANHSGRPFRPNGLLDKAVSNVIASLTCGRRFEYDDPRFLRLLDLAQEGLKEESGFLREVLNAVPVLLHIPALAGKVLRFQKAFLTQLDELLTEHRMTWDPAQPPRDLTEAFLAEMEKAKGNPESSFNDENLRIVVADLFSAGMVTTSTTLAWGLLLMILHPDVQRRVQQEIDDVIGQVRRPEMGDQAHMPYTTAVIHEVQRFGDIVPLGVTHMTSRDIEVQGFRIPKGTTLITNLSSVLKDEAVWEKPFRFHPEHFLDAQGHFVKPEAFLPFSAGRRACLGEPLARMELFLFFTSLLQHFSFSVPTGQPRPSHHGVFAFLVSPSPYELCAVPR
Chain of CYP3A4 (P08684 whole entry): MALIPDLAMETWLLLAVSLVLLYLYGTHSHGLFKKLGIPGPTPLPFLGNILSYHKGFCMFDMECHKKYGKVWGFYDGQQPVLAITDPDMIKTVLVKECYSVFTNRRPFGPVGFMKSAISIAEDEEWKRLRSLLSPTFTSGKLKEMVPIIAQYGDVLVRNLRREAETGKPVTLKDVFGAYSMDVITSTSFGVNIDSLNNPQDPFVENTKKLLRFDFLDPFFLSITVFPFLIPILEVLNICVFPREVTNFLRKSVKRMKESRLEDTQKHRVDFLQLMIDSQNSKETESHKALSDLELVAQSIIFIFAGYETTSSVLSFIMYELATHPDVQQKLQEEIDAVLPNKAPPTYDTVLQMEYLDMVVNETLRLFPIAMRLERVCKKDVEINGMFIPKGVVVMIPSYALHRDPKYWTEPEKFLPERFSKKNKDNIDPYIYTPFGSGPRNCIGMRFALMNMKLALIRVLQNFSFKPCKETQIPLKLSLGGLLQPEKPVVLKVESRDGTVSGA

Question: Which remaining at 1 h [1] does the source give for `CCCc1ccc(Oc2ccc(C#N)cc2Cl)c(O)c1` here?
Answer: 45.1%

Question: What about the Activity (Toxoplasma gondii [2]) of the same compound?
Answer: Active

Question: And the inhibition at 10 µM (CYP2C9)?
Answer: > 85%

Question: What about the inhibition at 10 µM (CYP2D6) of the same compound?
Answer: < 22%

Question: What about the Activity (HFF [3]) of the same compound?
Answer: 5 µM

Question: What about the IC50 [4] of the same compound?
Answer: < 20 nM

Question: What about the Activity (HFF [5]) of the same compound?
Answer: Non-toxic

Question: And the inhibition at 10 µM (CYP3A4)?
Answer: < 22%

Question: What about the MIC50 (Toxoplasma gondii [6]) of the same compound?
Answer: 3 µM (≈ 0.863 µg/mL)

Question: And the MIC90 (Toxoplasma gondii [6])?
Answer: 5 µM (≈ 1.44 µg/mL)
